Measurements: ChEMBL document CHEMBL2424583, “Structure-activity relationship and in vitro and in vivo evaluation of the potent cytotoxic anti-microtubule agent N-(4-methoxyphenyl)-N,2,6-trimethyl-6,7-dihydro-5H-cyclopenta[d]pyrimidin-4-aminium chloride and its analogues as antitumor agents” (J Med Chem, 2013)
Active and inactive are the calls of the source. The rule behind the calls is not given here.

What was measured:
A10 [1] = experiment: Induction of microtubule depolymerization in rat A10 cells up to 10 uM after 18 hrs by indirect immunofluorescence assay; assay type: cell-based
How it was run: (§1)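 A-10 cells were exposed to vehicle or compound for 18 h, fixed, and microtubules were visualized by indirect immunofluorescence. EC50 is the concentration causing about 50% microtubule loss, from at least three independent experiments.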

A10 [2] = experiment: Induction of microtubule depolymerization in rat A10 cells up to 40 uM after 18 hrs by indirect immunofluorescence assay; assay type: cell-based; how it was run: as §1
MDA-MB-435 = experiment: Cytotoxicity against human MDA-MB-435 cells assessed as growth inhibition after 48 hrs by SRB assay; assay type: functional, cell-based; settings: MDA-MB-435, 48 h
[3] = Induction of microtubule depolymerization in rat A10 cells after 18 hrs by indirect immunofluorescence assay; assay type: cell-based; how it was run: as §1
Tubulin (Sus scrofa) = Tubulin (Sus scrofa) (UniProt P02554+P02550); experiment: Displacement of [3H]-colchicine from pig brain tubulin at 1 uM after 10 mins by scintillation counting analysis relative to control
Sequence of Tubulin (Sus scrofa) (P02550 whole entry, looked up): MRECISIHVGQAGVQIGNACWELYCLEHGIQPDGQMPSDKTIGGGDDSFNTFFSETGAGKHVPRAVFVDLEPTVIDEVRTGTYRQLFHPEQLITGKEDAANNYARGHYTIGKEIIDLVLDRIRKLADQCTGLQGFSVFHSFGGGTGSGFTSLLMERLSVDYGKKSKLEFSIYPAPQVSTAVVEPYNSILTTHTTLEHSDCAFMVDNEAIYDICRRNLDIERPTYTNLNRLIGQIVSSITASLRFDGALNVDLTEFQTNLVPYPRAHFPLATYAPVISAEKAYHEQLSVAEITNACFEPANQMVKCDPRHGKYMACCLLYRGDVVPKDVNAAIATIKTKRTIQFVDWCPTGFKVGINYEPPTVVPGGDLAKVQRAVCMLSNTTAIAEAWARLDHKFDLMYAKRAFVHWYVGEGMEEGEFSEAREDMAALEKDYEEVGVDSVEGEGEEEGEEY
Sequence of Tubulin (Sus scrofa) (P02554 whole entry, looked up): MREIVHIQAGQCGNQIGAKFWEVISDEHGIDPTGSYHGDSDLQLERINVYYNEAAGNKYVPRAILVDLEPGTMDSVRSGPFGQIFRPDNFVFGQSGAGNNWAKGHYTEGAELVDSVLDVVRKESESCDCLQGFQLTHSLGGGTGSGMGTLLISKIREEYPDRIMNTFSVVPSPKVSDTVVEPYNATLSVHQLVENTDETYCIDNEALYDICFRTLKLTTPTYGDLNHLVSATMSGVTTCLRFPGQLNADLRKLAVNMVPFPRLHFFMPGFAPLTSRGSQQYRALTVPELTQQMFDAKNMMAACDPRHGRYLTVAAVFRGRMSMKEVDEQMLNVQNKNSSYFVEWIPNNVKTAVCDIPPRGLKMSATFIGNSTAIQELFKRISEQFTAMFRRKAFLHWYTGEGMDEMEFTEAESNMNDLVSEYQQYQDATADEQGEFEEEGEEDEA

SMILES | Activity (A10 [1]) | Activity (A10 [2]) | IC50 (MDA-MB-435) | EC50 [3] | inhibition (Tubulin (Sus scrofa))
CN(c1ccc(Cl)cc1)c1ncnc2c1CCC2 | inactive | – | – | – | –
COc1ccc(Nc2nc(N)nc3c2CC(C)C3)cc1 (racemic) | – | inactive | > 10000 nM | – | –
COc1ccc(N(C)c2nc(N)nc3c2CCC3)cc1 | – | – | 16.7 nM | 110 nM | –
CCOc1ccc(N(C)c2ncnc3c2CCC3)cc1 | – | – | 48.7 nM | 730 nM | –
Cc1ccc(N(C)c2ncnc3c2CCC3)cc1 | inactive | – | – | – | –
COc1ccccc1N(C)c1nc(N)nc2c1CCC2 | inactive | – | > 1000 nM | – | –
Cc1ccc(N(C)c2nc(C)nc3c2CCC3)cc1 | – | – | 360 nM | 10500 nM | –
Cc1nc2c(c(N(C)c3cccc(Br)c3)n1)CC(C)C2 (racemic) | – | – | 1500 nM | 15000 nM | –
C=CC1Cc2nc(N)nc(N(C)c3ccc(OC)cc3)c2C1 (racemic) | – | – | 205 nM | 899 nM | –
COc1ccc(N(C)c2ncnc3c2CCC3)cc1 | – | – | 43 nM | 655 nM | –
COc1cccc(N(C)c2nc(N)nc3c2CCC3)c1 | inactive | – | > 1000 nM | – | –
Cc1nc2c(c(N(C)c3ccc(Cl)cc3)n1)CC(C)C2 (racemic) | – | inactive | 2300 nM | – | –
COc1ccc(N(C)c2nc(N)nc3c2CC(C)C3)cc1 (racemic) | – | – | 29.9 nM | 143 nM | –
CCOc1ccc(N(C)c2nc(N)nc3c2CCC3)cc1 | – | – | 20.3 nM | 148 nM | –
CSc1ccc(N(C)c2nc(C)nc3c2CC(C)C3)cc1 (racemic) | – | – | 15.6 nM | 64 nM | –
COc1ccc(/C=C\c2cc(OC)c(OC)c(OC)c2)cc1O [COMBRETASTATIN A4] | – | – | – | 7 nM | 80%
CCOc1ccc(N(C)c2nc(C)nc3c2CCC3)cc1 | – | – | 15.1 nM | 64 nM | –
COc1ccc(N(C)c2nc(C)nc3c2C(C)CC3)cc1 (racemic) | – | – | 18.8 nM | 47 nM | –
C=CC1Cc2nc(C)nc(N(C)c3ccc(OC)cc3)c2C1 (racemic) | – | – | 73.2 nM | 140 nM | –
CSc1ccc(N(C)c2ncnc3c2CCC3)cc1 | – | – | 42.8 nM | 675 nM | –
